# According to ChEMBL document CHEMBL1121441, “Synthesis and properties of the sulfonyl analogues of 4(5)-aminoimidazole-5(4)-carboxamide, 4(5)-(formylamino)imidazole-5(4)-carboxamide, guanine, and xanthine” (J Med Chem, 1980):
# Activity calls are given as the source filed them. The calls are words filed in the database; no cut-off is given here.
# How the values were obtained:
# [1] = tested on: L1210; test: Compound tested for inhibition of growth of L1210 cells in culture at 10e-4 M; NI = no inhibition; assay type: functional, cell-based; details: Mus musculus
# Method in brief: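 Murine L1210 leukemia cells were harvested in log phase and resuspended in RPMI 1640 with 10% fetal bovine serum at a starting density of 17.5×10^4 cells/mL. Analogue stock was 5×10⁻³ M in phosphate-buffered saline, pH 7.4, filter-sterilized, then serially diluted in medium. Final concentrations were 10⁻⁴ to 10⁻⁸ M. Cultures grew 72 h at 37 °C and were counted every 24 h by Coulter counter against untreated controls.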
# [2] = Compound was tested for apparent dissociation constant at pH 7; assay type: ADME
# Method in brief: (§1)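 pKa values were determined potentiometrically on 0.001 M solutions with a pH meter. For one analogue the values came from least-squares analysis with activity corrections. Measurement temperature was recorded with each value, and standard deviations were reported.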
# [3] = Compound was tested for apparent dissociation constant at pH 10; assay type: ADME; method in brief: as §1
# [4] = Compound was tested for apparent dissociation constant at pH 13; assay type: ADME; method in brief: as §1
# [5] = Compound was tested for apparent dissociation constant at pH 9; assay type: ADME; method in brief: as §1
# [6] = Compound was tested for apparent dissociation constant at pH 14; assay type: ADME; method in brief: as §1
Compound,inhibition [1],pKa [2],pKa [3],pKa [4],pKa [5],pKa [6]
NS(=O)(=O)c1[nH]cnc1NC=O,inactive,8.7,–,–,–,–
Nc1[nH]cnc1S(N)(=O)=O,inactive,9.43,–,–,–,–
O=C1Nc2[nH]cnc2S(=O)(=O)N1,inactive,2.55,8.99,11,–,–
NC1=NS(=O)(=O)c2nc[nH]c2N1,inactive,–,–,–,6.84,11.6
